Most compounds without a hit are left out; they make up all but 1.8% or so of the library.
STEP block = blocks human striatal-enriched tyrosine phosphatase | inhibition, % at 20 µM | P54829 | AID 588621 | 360,000 tested, 0.25% active | recombinant STEP, OMFP fluorogenic substrate, fluorescence;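 active = inhibition at 20 µM, scaled per plate between control wells, above about 37%, limit read from the data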
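Assay system: isolated STEP enzyme. Buffer or medium: pH 6.0 Bis-Tris with DTT and Tween 20. Also added: fluorogenic phosphatase substrate OMFP at 25 µM final. Dosing: 20 µM, 1% DMSO. Timing: 20 min reaction, room temperature, in the dark. Measured by: fluorescence intensity, excitation 480 nm, emission 540 nm. Evaluation: normalized % inhibition.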
DNMT1 inh = inhibitors of human DNMT1; P26358; DNMT1 molecular beacon, Hinp1I cleavage, fluorescence; inhibition (reported as % activation of signal), % at 10 µM; 360,000 tested, 0.83% active; AID 588458; in the data active = inhibition above about 50%
Target sequence (P26358 504-1616 limits assumed): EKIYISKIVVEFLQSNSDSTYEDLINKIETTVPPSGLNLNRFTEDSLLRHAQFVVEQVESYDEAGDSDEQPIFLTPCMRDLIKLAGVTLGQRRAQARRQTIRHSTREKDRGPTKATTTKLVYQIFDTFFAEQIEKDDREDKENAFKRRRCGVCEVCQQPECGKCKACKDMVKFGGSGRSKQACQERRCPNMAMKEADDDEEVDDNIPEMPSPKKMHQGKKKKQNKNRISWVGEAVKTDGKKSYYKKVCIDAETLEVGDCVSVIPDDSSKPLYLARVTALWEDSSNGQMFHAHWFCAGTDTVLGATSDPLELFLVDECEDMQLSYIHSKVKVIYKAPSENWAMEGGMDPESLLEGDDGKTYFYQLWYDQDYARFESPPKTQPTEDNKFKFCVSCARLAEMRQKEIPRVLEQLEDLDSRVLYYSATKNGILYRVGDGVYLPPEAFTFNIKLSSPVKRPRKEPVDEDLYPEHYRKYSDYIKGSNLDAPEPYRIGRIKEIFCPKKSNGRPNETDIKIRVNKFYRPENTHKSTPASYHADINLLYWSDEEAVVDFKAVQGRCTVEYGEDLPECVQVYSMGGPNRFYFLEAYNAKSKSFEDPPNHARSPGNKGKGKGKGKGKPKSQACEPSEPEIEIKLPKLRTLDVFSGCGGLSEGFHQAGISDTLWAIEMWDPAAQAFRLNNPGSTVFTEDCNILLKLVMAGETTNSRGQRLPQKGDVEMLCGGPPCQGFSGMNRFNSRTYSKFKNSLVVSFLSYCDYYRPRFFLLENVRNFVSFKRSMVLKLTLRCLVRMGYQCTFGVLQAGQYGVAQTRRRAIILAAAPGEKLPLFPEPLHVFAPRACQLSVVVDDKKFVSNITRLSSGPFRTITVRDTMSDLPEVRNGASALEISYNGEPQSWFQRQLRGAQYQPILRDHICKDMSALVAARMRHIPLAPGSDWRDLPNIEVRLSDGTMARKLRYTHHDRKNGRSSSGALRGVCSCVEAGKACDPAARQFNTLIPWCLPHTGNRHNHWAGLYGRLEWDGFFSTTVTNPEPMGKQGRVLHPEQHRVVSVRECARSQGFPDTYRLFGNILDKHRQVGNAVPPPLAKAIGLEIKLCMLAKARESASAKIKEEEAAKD
Scp-1 inhibitor = Scp-1 (human) phosphatase inhibition | Q9GZU7 | Recombinant Scp1, phosphopeptide, malachite green phosphate absorbance | inhibition, % at 20 µM | 340,000 tested, 0.88% active | AID 493091;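 active = inhibition above about 50% at 20 µM, limit read from the data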
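Test system: SCP-1 phosphatase catalytic domain, residues 76-261 | Compound dosing: One concentration, 20 µM, with 1.0% DMSO | Schedule: 45 min room-temperature reaction, 5 min colour, 30 min stabiliser | Detection: Absorbance at 630 nm | Read-out basis: % inhibition of SCP-1 phosphate liberation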
LMPTP inh = blocks human LMPTP phosphatase; P24666; recombinant LMPTP-A, OMFP fluorogenic substrate, fluorescence intensity; inhibition, % at 20 µM; 360,000 tested, 0.22% active;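 active = compounds that cut the enzyme signal by at least half of the control window in the single-dose screen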
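Test system – LMPTP-A phosphatase enzyme · Quantity – 0.625 nM LMPTP-A final · Reagent – OMFP substrate, 400 µM final · Dosing – one test concentration per compound, 20 µM, with 3% DMSO overall · Timing – 50 min enzyme reaction at room temperature, protected from light · Detection – fluorescence intensity · Controls – substrate-only low control, DMSO enzyme-plus-substrate high control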
SUMO1-SIM PPI = modulators of human SUMO1-mediated protein-protein interactions; 360,000 tested, 0.33% active; AID 602429; inhibition, % at 20 µM; SUMO1 binding to a labelled peptide, TR-FRET, 1 h; P63165; in the data active = inhibition above about 37%
Beacon interf DR = beacon fluorescence artifact, dose response counter-screen | shares compounds with DNMT1 inh | IC50, µM | molecular beacon fluorescence, spectral interference counter-screen | 200 tested, under 10 active; call rule not given here
DNMT1 inh conf = DNMT1 inhibition confirmation, single concentration; DNMT1 molecular beacon HinP1I cleavage, fluorescence; inhibition, % at 10 µM; shares compounds with DNMT1 inh; 2,300 tested, 8% active; AID 602385;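 active = average inhibition of at least 30% in the single-concentration confirmation test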
Beacon interf = counter-screen for DNMT1 inhibitors: spectral interference; shares compounds with DNMT1 inh; 2,300 tested, 1% active; AID 602387; activation (fluorescence interference), % at 10 µM; DNMT1 molecular beacon spectral interference counterscreen, fluorescence 485/520;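 active = activation of at least 30% at 10 µM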;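 note: DNMT1 catalytic domain with a HinP1I cleavage step and a FAM/dabcyl DNA beacon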
Hits are given with their value; n = inactive; x = no result given; ! = not active in a repeat.

SMILES	STEP block	DNMT1 inh	Scp-1 inhibitor	LMPTP inh	SUMO1-SIM PPI	DNMT1 inh conf	Beacon interf	others
COc1ccc2nc(-c3ccco3)c(-c3ccco3)nc2c1	n	98	77	54	44	n	n
CCOC(=O)C1=CCN(S(=O)(=O)c2ccccc2C)C1c1cccc(Cl)c1 (configuration not stated)	x	x	x	n	n	x	x
O=C(c1cc(-c2ccco2)nc2ccccc12)N1CCCC(C(F)(F)F)C1 (configuration not stated)	n	66	n	n	n	n	n
CCOc1cc(/C=C\c2nc(O)c([N+](=O)[O-])c(=O)[nH]2)ccc1OC(C)C	n	n	n	n	n	x	x
COc1ccc(C(=O)Nc2ccc(N3CCCC3)cc2)cc1	n	86	n	n	n	n	n
COc1ccc(C(CNC(=O)C(Cc2ccccc2)NC(N)=O)N(C)C)cc1 (configuration not stated)	n	n	n	n	n	x	x
Clc1ccc(-c2nnc3sc(-c4ccc(Br)o4)nn23)c(Cl)c1	n	n	n	n	n	x	x
COC1=C(Br)C(=O)c2nc(C)ccc2C1=O	n	83.3	x	n	n	40.8	n	Beacon interf DR=n
CCN(CC)S(=O)(=O)c1ccc(NC(=O)C2CC(=O)N(c3ccc4c(c3)OCCO4)C2)cc1 (configuration not stated)	n	n	n	n	n	x	x
CC(C)c1cc(N2CCN(C(=O)c3ccco3)CC2)n2c(nc3ccccc32)c1C#N	n	n	n	n	n	x	x
CC[C@]1(C(=O)OC)[C@H]2C(=O)N(Cc3ccccc3)C(=O)[C@H]2[C@H]2CN=C(SCc3ccc(C)cc3)N21	n	n	n	n	n	x	x
Cn1c(=O)c2cc(NC(=O)OCCF)ccc2n1Cc1cccc(C(F)(F)F)c1	n	n	x	n	n	x	x
COc1cc(OC)c(NS(=O)(=O)c2c(C(=O)N3CCCCC3)c(C)n(C)c2C)cc1Cl	n	n	n	n	n	x	x
Cc1cc(C)c(C)c(S(=O)(=O)N2CCN(c3ncnc4ccccc34)CC2)c1C	n	75	n	n	n	n	n
COc1ccc(/C=c2\sc3nc(-c4ccccc4OC)nn3c2=O)c(OC)c1	n	71	n	n	n	n	n
CS/C(=N\S(=O)(=O)c1cccs1)Nc1ccc(N2CCOCC2)cc1	n	83!	n	n	n	n	n
CCN1C(=O)/C(=C/C=C2/SCCN2C)SC1=S	n	n	n	n	n	x	x
COc1ccc(C(=O)CC(=O)C(=O)NCCc2cccc(C)c2)cc1	n	89	n	n	n	n	n
Cc1cc[n+](CC(=O)c2ccc(NC(=O)c3ccccc3)cc2)c2ccccc12	n	52.8	n	n	n	n	n
Cc1cc2nc(-c3ccc(SCC(=O)Nc4ccc(S(=O)(=O)N5CCCC5)cc4)nc3)[nH]c2cc1C	n	66.0	n	n	n	n	n
COc1ccc(C(=O)COC(=O)c2ccc3c(c2)OCO3)c(OC)c1	n	n	n	n	n	x	x
CCOc1ccc(C(=O)NCCC(=O)N2CCC3(CC2)NCCc2[nH]cnc23)cc1OCC	n	n	n	n	n	x	x
N#Cc1cn(-c2ccccc2)nc1-c1cc2ccccc2oc1=O	n	n	n	n	n	x	x
O=C(c1ccc([N+](=O)[O-])cc1)N1CCN(C(=O)c2ccco2)CC1	n	n	n	n	n	x	x
CN(Cc1cccc(F)c1)C(=O)c1ccccc1Sc1ccccc1C#N	n	n	n	n	n	x	x
SMILES	STEP block	DNMT1 inh	Scp-1 inhibitor	LMPTP inh	SUMO1-SIM PPI	DNMT1 inh conf	Beacon interf	others
NC(=O)COC(=O)c1cccc(S(=O)(=O)N2CCN(c3ccccc3)CC2)c1	n	n	n	n	n	x	x
Cc1ccc(C(=O)NCC(=O)Nc2ccc3c(c2)CCC3)cc1C	n	n	n	n	n	x	x
O=C(N/N=C/c1ccccc1)c1cc(=O)[nH]c2ccccc12	n	61	n	n	n	n	n
Cc1ccc(S(=O)(=O)NC(CC(C)C)C(=O)NCC(C)(C)N2CCOCC2)cc1 (configuration not stated)	n	n	n	n	n	x	x
Cc1ccc(NC(=S)NC(=O)C2CCCC2)c(Br)c1	n	n	n	n	n	x	x
O=C(Cn1cnnn1)OCC(=O)c1ccc(Cl)s1	n	58	n	n	n	n	n
O=C(CCCN1C(=O)/C(=C/c2ccco2)SC1=S)Nc1cccc(C(=O)O)c1	n	86	51	n	50	n	n
CC(C)CN(C(=O)CSc1nc2ccccc2o1)c1c(N)n(Cc2ccccc2)c(=O)[nH]c1=O	n	n	n	n	n	x	x
Cc1ccc(S(=O)(=O)N2CCC[C@H]2C(=O)OCc2cc(=O)oc3cc(C)ccc23)cc1	n	n	n	n	n	x	x
CC(=O)OC[C@@H]1CN(Cc2ccccc2)C[C@H](n2cnc3c(NC4CCCC4)ncnc32)O1	n	n	x	n	n	x	x
COc1ccc(NC(=O)CN2C(=O)S/C(=C/c3cccn3-c3ccc(C(=O)O)cc3)C2=O)cc1	86.1	77.8	x	77.3	n	n	n
CN1CCS/C1=C\C=C1/SC(=S)N(CC(=O)O)C1=O	n	63	n	n	n	57	60
Cc1cc(C)n(CCN(C)C(=O)c2cc(COc3c(F)cccc3F)on2)n1	n	51.0	n	n	n	n	n
COc1cc(/C=C2\C(=N)N3N=C(S(C)(=O)=O)SC3=NC2=O)cc(OC)c1OCCOc1ccc(C)cc1	n	n	n	n	n	x	x
Cc1ccc(OCC(=O)c2c(N)n(C)c(=O)n(C)c2=O)c([N+](=O)[O-])n1	n	82	66	n	n	n	n
COc1ccc(Br)c(C(=O)NCC2CCCCC2)c1	n	n	n	n	n	x	x
c1cc2ccc3ccc(-n4cnnn4)c4ccc(c1)c2c34	n	60	n	n	n	n	n
C[C@H](CO)N1C[C@H](C)[C@H](CN(C)Cc2ccc(Oc3ccccc3)cc2)Oc2cc(Br)ccc2S1(=O)=O	n	n	x	n	n	x	x
CCN(CC)S(=O)(=O)c1cccc(C(=O)NNC(=O)C2=NN(c3ccccc3)C(=O)CC2)c1	n	n	n	n	n	x	x
O=C1NC(=S)SC1=Cc1ccccc1Br	n	n	n	n	n	x	x
CCCCCCCCCCCCCCCC[n+]1ccccc1	n	n	n	n	n	x	x
CC(=O)Nc1ccc(SCC(=O)c2cc(C)ccc2C)cc1	n	86	n	n	n	n	n
